# Assay results reported in ChEMBL document CHEMBL1147798, “Novel bis(1H-indol-2-yl)methanones as potent inhibitors of FLT3 and platelet-derived growth factor receptor tyrosine kinase” (J Med Chem, 2006).
# Activity calls are given as the source filed them. The rule behind the calls is not given here.
# Legend:
# [1] = target: Platelet-derived growth factor receptor (Mus musculus, UniProt P05622+P26618); experiment: Inhibition of endogenous PDGFR in Swiss3T3 fibroblasts
# [2] = target: Platelet-derived growth factor receptor beta (Homo sapiens, UniProt P09619); experiment: Inhibition of human PDGFR beta
# Chain of Platelet-derived growth factor receptor beta (P09619 whole entry): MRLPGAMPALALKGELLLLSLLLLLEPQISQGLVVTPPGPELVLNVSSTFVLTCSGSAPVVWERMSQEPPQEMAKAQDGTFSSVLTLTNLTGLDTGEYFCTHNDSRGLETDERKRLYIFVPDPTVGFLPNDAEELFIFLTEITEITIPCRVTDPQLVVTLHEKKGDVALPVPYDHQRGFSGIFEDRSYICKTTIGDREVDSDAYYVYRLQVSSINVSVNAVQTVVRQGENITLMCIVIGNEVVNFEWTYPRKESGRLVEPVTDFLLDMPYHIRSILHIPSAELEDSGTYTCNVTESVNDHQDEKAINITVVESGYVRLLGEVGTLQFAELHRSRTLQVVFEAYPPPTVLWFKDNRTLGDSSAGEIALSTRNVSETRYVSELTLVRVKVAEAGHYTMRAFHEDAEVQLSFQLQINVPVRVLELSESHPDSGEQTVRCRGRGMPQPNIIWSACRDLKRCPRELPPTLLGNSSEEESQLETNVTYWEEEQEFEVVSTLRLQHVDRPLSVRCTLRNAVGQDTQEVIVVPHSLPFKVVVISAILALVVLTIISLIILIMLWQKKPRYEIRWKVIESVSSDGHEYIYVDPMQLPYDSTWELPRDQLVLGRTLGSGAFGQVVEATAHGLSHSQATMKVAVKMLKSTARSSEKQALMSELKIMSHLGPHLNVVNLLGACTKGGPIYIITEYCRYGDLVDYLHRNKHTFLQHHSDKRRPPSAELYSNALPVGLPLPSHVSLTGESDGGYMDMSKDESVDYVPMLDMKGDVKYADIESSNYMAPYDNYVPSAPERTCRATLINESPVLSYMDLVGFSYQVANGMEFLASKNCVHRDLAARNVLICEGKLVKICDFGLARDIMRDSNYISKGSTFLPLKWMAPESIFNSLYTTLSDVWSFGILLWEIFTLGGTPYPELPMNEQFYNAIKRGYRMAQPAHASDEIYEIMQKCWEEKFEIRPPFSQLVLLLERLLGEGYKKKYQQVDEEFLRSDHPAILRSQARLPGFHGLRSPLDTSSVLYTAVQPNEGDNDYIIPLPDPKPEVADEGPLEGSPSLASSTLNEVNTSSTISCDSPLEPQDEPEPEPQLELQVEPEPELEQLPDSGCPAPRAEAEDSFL
# [3] = target: T1, Receptor-type tyrosine-protein kinase FLT3 (Homo sapiens, UniProt P36888); experiment: Inhibition of endogenous FLT3 in EOL1 cells; assay type: cell-based
# T1 sequence (P36888 whole entry): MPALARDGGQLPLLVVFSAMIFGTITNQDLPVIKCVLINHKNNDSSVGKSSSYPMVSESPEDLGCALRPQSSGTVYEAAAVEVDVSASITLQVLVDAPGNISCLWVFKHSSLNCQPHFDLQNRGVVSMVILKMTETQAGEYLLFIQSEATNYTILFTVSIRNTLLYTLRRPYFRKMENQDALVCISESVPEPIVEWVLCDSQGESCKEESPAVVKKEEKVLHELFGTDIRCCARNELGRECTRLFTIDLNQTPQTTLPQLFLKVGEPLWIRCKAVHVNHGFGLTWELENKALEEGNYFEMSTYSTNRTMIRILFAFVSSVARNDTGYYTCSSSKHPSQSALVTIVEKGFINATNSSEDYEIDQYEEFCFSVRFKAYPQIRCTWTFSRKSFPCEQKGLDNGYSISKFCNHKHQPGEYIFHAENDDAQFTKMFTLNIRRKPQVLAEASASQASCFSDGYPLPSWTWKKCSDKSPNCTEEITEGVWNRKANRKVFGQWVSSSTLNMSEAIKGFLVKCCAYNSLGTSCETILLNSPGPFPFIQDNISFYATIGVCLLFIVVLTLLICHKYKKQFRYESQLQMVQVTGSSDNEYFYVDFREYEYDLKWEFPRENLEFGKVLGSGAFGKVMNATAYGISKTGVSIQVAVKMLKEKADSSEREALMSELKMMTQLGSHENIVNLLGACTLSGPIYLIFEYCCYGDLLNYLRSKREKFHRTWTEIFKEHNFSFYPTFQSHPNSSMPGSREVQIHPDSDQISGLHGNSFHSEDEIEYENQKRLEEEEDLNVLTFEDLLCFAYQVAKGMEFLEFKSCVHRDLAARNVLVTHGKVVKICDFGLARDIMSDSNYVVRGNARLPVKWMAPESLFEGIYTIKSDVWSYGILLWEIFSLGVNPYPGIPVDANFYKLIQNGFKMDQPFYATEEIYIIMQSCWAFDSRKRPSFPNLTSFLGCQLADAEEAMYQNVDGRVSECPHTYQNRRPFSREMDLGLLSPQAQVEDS
# [4] = target: Mast/stem cell growth factor receptor Kit (Homo sapiens) (UniProt P10721); experiment: Inhibition of DNA synthesis in IL3 dependent FDC-P1 cells expressing KIT D814V mutant; assay type: functional, cell-based
# Chain of Mast/stem cell growth factor receptor Kit (Homo sapiens) (P10721 whole entry): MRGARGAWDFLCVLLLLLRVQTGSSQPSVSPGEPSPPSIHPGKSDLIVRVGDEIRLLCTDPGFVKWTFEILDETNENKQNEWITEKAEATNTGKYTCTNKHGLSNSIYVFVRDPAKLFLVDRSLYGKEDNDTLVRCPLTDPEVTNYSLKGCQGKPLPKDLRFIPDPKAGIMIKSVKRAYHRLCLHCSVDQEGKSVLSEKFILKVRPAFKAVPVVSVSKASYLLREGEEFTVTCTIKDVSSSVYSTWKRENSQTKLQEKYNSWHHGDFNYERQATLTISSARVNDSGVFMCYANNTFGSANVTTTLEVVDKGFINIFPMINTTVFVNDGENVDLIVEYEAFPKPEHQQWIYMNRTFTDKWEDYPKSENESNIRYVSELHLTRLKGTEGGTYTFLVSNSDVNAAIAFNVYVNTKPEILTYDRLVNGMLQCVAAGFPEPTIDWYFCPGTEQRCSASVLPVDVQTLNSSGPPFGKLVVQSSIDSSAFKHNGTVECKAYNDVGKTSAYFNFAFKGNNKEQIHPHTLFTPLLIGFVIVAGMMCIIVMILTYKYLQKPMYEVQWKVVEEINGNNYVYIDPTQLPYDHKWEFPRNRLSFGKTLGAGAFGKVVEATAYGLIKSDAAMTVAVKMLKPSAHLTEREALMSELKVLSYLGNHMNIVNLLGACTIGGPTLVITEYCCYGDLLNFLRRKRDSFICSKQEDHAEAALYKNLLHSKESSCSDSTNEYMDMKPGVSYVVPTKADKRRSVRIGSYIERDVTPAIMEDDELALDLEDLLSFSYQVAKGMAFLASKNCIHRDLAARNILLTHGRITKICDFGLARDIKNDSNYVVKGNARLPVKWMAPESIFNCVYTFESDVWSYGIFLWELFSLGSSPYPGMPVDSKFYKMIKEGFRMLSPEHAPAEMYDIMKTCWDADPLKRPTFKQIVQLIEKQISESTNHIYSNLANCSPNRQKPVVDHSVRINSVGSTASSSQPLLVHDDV
# Procedure, shortened: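 Parental FDC-P1 cells or FDC-P1 lines expressing KIT variants treated 42 h with compound, with or without IL-3 or stem cell factor; DNA synthesis measured as [³H]thymidine incorporation.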
# [5] = target: Tyrosine-protein kinase ABL1 (Homo sapiens, UniProt P00519); experiment: Inhibition of recombinant Abl
# Chain of Tyrosine-protein kinase ABL1 (P00519 whole entry, the tested form may be a part): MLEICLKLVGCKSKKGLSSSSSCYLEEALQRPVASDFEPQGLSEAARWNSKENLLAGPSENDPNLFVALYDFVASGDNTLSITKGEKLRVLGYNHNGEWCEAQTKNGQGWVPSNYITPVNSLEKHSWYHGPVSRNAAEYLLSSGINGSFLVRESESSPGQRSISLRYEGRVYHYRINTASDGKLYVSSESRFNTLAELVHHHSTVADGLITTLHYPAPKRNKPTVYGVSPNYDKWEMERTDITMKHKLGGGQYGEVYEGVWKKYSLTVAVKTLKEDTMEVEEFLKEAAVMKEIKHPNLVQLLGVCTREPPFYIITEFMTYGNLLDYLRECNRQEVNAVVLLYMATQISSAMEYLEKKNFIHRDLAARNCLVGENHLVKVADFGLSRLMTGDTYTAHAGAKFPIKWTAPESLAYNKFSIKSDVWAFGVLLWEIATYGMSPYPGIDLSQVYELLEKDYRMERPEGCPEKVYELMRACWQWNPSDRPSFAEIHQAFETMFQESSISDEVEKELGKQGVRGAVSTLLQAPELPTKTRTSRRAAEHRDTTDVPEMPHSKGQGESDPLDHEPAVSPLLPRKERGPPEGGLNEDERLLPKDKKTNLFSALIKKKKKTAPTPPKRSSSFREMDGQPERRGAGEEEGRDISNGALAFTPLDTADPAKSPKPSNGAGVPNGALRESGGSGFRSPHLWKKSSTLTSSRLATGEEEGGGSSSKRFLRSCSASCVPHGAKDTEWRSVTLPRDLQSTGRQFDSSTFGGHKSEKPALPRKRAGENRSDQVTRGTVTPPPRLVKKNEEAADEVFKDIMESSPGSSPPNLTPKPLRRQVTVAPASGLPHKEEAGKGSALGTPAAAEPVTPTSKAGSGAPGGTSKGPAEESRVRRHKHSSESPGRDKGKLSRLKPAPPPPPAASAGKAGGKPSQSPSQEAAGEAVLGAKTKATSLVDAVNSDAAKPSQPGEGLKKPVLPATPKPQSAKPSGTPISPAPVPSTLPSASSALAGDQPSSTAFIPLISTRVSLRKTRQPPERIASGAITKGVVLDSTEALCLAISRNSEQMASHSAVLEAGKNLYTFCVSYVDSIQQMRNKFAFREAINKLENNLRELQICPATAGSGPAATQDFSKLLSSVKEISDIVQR
# Procedure, shortened: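 0.5 µg GST-c-Abl catalytic domain preincubated 10 min on ice with inhibitor (DMSO stock) in 50 mM Tris-HCl pH 7.5, 10 mM MgCl₂, 10 µM orthovanadate, 1 mM DTT; [³²Pγ]ATP, final ATP 111 nM, 30 °C 30 min; SDS-PAGE; autophosphorylation radioactivity normalized to Coomassie-stained protein.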
# [6] = target: T1, Receptor-type tyrosine-protein kinase FLT3; experiment: Inhibition of human FLT3
# Bcr/Abl fusion protein = Bcr/Abl fusion protein (Homo sapiens, UniProt P00519); experiment: Inhibition of oncogenic Bcr-Abl kinase in K562 cells; assay type: cell-based
# Chain of Bcr/Abl fusion protein (P00519 whole entry, the tested form may be a part): as above
# Chain of Bcr/Abl fusion protein (P11274 whole entry, further chain, the tested form may be a part): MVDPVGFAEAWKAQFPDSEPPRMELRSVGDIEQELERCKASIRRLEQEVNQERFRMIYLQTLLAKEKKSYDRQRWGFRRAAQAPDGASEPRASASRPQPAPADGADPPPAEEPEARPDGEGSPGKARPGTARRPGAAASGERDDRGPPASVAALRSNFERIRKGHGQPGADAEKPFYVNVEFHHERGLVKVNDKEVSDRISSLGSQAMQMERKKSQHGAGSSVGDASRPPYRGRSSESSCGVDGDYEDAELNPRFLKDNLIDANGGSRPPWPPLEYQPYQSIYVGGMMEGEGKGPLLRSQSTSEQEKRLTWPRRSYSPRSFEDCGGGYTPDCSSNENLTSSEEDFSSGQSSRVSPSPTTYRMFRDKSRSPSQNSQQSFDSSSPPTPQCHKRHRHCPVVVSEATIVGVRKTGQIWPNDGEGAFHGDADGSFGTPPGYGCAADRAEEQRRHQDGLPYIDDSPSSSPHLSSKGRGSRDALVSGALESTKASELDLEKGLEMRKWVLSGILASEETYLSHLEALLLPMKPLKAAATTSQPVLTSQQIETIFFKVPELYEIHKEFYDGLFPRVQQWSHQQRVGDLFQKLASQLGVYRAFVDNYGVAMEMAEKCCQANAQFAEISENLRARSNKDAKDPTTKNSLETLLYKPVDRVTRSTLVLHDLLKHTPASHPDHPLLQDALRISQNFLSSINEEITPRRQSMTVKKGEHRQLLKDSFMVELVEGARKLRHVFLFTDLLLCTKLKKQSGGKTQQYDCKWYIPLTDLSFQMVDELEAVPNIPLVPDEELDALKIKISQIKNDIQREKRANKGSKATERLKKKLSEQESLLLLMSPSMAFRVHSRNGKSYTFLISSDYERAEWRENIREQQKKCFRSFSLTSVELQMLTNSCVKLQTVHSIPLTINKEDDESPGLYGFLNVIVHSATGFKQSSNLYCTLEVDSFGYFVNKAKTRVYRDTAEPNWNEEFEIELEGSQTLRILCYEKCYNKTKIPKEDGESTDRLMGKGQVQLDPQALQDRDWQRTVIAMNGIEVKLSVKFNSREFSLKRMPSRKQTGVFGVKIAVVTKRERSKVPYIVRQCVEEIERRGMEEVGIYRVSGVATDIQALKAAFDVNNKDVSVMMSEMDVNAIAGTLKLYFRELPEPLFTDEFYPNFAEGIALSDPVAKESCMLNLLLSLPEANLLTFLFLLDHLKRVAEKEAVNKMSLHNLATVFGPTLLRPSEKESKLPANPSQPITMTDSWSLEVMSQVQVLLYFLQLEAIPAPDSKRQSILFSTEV
# Procedure, shortened: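 K562 cells, 2 × 10⁶ in 1 mL serum-free RPMI1640, inhibitor or 1% DMSO at 37 °C for 2 h; lysates immunoblotted with anti-pAbl and anti-Abl to gauge Bcr-Abl autophosphorylation.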
IC50 [1] [nM],Structure (SMILES),also measured
4800,O=C(c1cc2cc(O)ccc2[nH]1)c1cc2cccc(F)c2[nH]1,IC50 [3]: > 30000 nM
> 30000,COc1ccc2[nH]c(C(=O)c3cc4c(Cl)cccc4[nH]3)cc2c1,–
4400,CCc1cccc2cc(C(=O)c3cc4cc(O)ccc4[nH]3)[nH]c12,–
1200,Cc1cccc2[nH]c(C(=O)c3cc4cc(F)ccc4[nH]3)cc12,–
400,COc1ccc2[nH]c(C(=O)c3cc4cc(F)ccc4[nH]3)cc2c1,–
200,COc1ccc2[nH]c(C(=O)c3cc4ccc(Cl)cc4[nH]3)cc2c1,IC50 [2]: 55 nM
580,Cc1ccc2cc(C(=O)c3cc4cc(O)ccc4[nH]3)[nH]c2c1,–
> 30000,COc1ccc2[nH]c(C(=O)c3cc4cccc(Cl)c4[nH]3)cc2c1,IC50 [3]: > 30000 nM
760,O=C(c1cc2ccccc2[nH]1)c1cc2cc(F)ccc2[nH]1,–
1000,O=C(c1cc2ccccc2[nH]1)c1cc2ccccc2[nH]1,–
510,COc1ccc2[nH]c(C(=O)c3cc4ccc(C)cc4[nH]3)cc2c1,–
200,O=C(c1cc2ccccc2[nH]1)c1cc2cc(O)ccc2[nH]1,IC50 [3]: 570 nM
590,O=C(c1cc2cc(O)ccc2[nH]1)c1cc2ccc(F)cc2[nH]1,–
8500,COc1ccc2[nH]c(C(=O)c3cc4cc(Br)ccc4[nH]3)cc2c1,–
730,O=C(c1cc2cc(O)ccc2[nH]1)c1cc2cc(F)ccc2[nH]1,–

# More lines, now with the values behind:
Structure (SMILES),IC50 [1] [nM],also measured
COc1ccc2[nH]c(C(=O)c3cc4c(C)cccc4[nH]3)cc2c1,4030,–
COc1ccc2cc(C(=O)c3cc4cc(OCCN(C)C)ccc4[nH]3)[nH]c2c1,2800,–
Cc1cccc2[nH]c(C(=O)c3cc4cc(OCCN5CCCCC5)ccc4[nH]3)cc12,10000,IC50 [2]: 1200 nM
O=C(c1cc2cc(F)ccc2[nH]1)c1cc2cc(OCCN3CCCCC3)ccc2[nH]1,500,–
COc1ccc2[nH]c(Cc3cc4ccccc4[nH]3)cc2c1,> 30000,IC50 [3]: > 30000 nM
COc1ccc2[nH]c(C(=O)c3cc4cc(Cl)ccc4[nH]3)cc2c1,2500,–
COc1ccc2[nH]c(Cc3cc4cc(F)ccc4[nH]3)cc2c1,> 30000,IC50 [3]: > 30000 nM
COc1ccc2[nH]c(C(=O)c3cc4ccc(F)cc4[nH]3)cc2c1,840,–
COc1ccc2[nH]c(C(=O)c3cc4c(F)cccc4[nH]3)cc2c1,8100,–
Cc1ccc2[nH]c(C(=O)c3cc4cc(O)ccc4[nH]3)cc2c1,3500,–
Cc1cccc2[nH]c(C(=O)c3cc4cc(O)ccc4[nH]3)cc12,960,IC50 [2]: 458 nM; Activity [4]: inactive
Cc1cc2ncc(-c3ccccc3)nc2cc1C [AG1295],5400,IC50 [3]: 1100 nM
COc1ccc2cc(C(=O)c3cc4cc(OCc5ccccc5)ccc4[nH]3)[nH]c2c1,> 30000,–
COc1cccc2cc(C(=O)c3cc4cc(O)ccc4[nH]3)[nH]c12,2900,–
O=C(c1cc2cc(O)ccc2[nH]1)c1cc2cc(O)ccc2[nH]1,300,IC50 [5]: 1300 nM; IC50 [2]: 171 nM; IC50 [6]: 33 nM; IC50 (Bcr/Abl fusion protein): 4200 nM; IC50 [3]: 40 nM
COc1ccc2cc(C(=O)c3cc4cc(O)ccc4[nH]3)[nH]c2c1,650,–
O=C(c1cc2cc(O)ccc2[nH]1)c1cc2c(Br)cccc2[nH]1,6100,–
O=C(c1cc2cc(O)ccc2[nH]1)c1cc2c(Cl)cccc2[nH]1,500,–
COc1cccc2[nH]c(C(=O)c3cc4cc(O)ccc4[nH]3)cc12,960,–
O=C(c1cc2cc(F)ccc2[nH]1)c1cc2cc(OCc3ccccc3)ccc2[nH]1,5800,IC50 [3]: > 30000 nM
O=C(c1cc2ccccc2[nH]1)c1cc2cc(Oc3ccccc3)ccc2[nH]1,10000,–
COc1ccc2[nH]c(C(=O)c3cc4cc(C)ccc4[nH]3)cc2c1,> 30000,–
COc1cccc2[nH]c(C(=O)c3cc4ccccc4[nH]3)cc12,1500,–
COc1ccc2cc(C(=O)c3cc4cc(OCCN5CCCCC5)ccc4[nH]3)[nH]c2c1,1000,–
O=C(c1cc2cc(O)ccc2[nH]1)c1cc2c(F)cccc2[nH]1,620,–
